From ChEMBL document CHEMBL1126061, “Cyclic RGD peptide analogues as antiplatelet antithrombotics” (J Med Chem, 1992) come the findings set out here.

pIC50: −log10 of the molar value. *1 amine or outer side, *2 acyl side, *3 side chain or, on linkers, in order; H or OH if unused. Where a SMILES comes first, the peptide text is derived from it. Bridges are numbered along the chain shown (N, C = ends). [ ]: non-standard residue; d: D form. Cys(O)(CH2CO) = O=C([C@H](C[S+]([O-])CC(=O)[*:3])N[*:1])[*:2]; X1 = C[C@@H](O)[C@@H](C(=O)[*:2])N(c1cccc(CC[*:3])c1)[*:1]

The assay has as its target Integrin alpha-IIb/beta-3 (Homo sapiens, UniProt P05106+P08514). As to the kind of experiment: The compound was tested for the inhibition of fibrinogen receptor. The assay is classed as protein-complex assay. A digest of the protocol: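 Solid-phase ELISA: human fibrinogen (10 µg/mL) coated, BSA-blocked; samples plus purified human platelet GPIIbIIIa (40 µg/mL) incubated 1 h at room temperature. Bound receptor detected with anti-GPIIbIIIa antibody AP3 (1 µg/mL, 1 h), then goat anti-mouse HRP (1 h); OPD/H2O2 at pH 5, stopped with H2SO4, absorbance 492-405 nm. IC50 from four-parameter fit; n ≥ 3.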

The pIC50 is the negative decadic logarithm of the IC50, by convention in mol/L. Read a low pIC50 as a large IC50.

Sequence of Integrin alpha-IIb/beta-3 (P05106 27-788 limits assumed): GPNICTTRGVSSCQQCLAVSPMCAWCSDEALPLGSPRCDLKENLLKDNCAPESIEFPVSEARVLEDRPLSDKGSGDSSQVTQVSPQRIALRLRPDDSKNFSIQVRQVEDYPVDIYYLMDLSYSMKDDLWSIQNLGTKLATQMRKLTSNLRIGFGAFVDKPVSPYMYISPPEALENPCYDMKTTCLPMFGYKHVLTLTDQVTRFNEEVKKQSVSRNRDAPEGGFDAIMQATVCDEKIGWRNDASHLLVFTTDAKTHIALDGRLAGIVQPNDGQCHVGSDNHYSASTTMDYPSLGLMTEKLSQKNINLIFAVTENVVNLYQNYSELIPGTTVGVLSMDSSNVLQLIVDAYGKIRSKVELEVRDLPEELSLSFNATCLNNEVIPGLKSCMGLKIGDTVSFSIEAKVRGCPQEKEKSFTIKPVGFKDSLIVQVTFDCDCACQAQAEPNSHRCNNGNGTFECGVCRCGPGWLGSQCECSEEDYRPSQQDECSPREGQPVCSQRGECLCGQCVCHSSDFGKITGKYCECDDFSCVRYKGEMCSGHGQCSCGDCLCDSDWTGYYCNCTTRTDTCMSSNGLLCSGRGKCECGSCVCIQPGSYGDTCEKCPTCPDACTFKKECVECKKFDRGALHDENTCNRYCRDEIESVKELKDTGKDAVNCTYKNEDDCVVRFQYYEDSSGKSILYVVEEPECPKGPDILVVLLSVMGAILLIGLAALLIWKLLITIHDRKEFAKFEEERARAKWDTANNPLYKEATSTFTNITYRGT
Sequence of Integrin alpha-IIb/beta-3 (P08514 32-887 limits assumed): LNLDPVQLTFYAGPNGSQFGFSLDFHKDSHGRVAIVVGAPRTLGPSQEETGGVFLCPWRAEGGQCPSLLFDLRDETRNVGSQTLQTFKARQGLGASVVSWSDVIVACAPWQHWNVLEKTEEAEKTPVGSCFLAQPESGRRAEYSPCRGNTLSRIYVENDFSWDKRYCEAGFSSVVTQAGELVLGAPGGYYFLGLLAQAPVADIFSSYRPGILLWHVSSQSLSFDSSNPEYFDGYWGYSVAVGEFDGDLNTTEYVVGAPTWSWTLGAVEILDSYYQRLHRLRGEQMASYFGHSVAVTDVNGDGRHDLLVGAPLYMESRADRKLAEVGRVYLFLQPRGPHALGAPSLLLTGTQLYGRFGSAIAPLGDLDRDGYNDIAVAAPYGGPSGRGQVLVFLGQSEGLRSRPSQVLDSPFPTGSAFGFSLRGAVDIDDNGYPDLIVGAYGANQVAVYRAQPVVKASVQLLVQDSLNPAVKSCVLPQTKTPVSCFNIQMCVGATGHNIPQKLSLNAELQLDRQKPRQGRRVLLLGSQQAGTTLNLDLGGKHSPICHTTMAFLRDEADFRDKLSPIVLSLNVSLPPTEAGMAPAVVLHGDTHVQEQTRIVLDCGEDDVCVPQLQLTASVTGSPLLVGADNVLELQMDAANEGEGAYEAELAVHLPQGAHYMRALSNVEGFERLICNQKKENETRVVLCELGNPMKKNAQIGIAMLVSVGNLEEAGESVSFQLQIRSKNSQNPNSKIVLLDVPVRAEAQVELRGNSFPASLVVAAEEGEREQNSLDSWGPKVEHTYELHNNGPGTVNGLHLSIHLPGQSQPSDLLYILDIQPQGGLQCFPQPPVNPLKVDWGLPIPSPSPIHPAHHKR
Sequence of Integrin alpha-IIb/beta-3 (P08514 891-1039 limits assumed): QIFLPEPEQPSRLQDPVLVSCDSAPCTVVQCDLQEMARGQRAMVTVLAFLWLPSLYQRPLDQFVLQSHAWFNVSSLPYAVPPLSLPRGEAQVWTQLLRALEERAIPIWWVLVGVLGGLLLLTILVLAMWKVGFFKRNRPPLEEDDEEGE

In turn, `CC[C@@H](C)[C@H]1NC(=O)CSC[C@@H](C(=O)O)NC(=O)[C@H](CC(=O)O)NC(=O)CNC(=O)[C@H](CCCN=C(N)N)NC1=O` gave a negative-log IC50 (pIC50) of 7.74.

For `N=C(N)NCCC[C@@H]1NC(=O)[C@H](CO)NC(=O)CSC[C@@H](C(=O)O)NC(=O)[C@H](CC(=O)O)NC(=O)CNC1=O`, the pIC50 was 8.40.

For the compound `N=C(N)NCCC[C@@H]1NC(=O)[C@@H](CCC(=O)O)NC(=O)CSC[C@@H](C(=O)O)NC(=O)[C@H](CC(=O)O)NC(=O)CNC1=O`, the pIC50 is 6.59.

The compound `N=C(N)NCCC[C@@H]1NC(=O)CNC(=O)C(c2cccc(C(F)(F)F)c2)SC[C@@H](C(=O)O)NC(=O)[C@H](CC(=O)O)NC(=O)CNC1=O` (stereo in doubt; 24A) showed a pIC50 of 7.46.

Compound `N=C(N)NCCC[C@@H]1NC(=O)[C@H](CC(N)=O)NC(=O)C[S+]([O-])C[C@@H](C(=O)O)NC(=O)[C@H](CC(=O)O)NC(=O)CNC1=O` (stereo in doubt; 67A) had a pIC50 of 8.22.

As to `CC(C)[C@H](NC(=O)[C@H](CC(=O)O)NC(=O)CNC(=O)[C@H](CCCN=C(N)N)NC(=O)CN)C(=O)O` (H-GRGDV-OH), the pIC50 was 7.52.

Compound `N=C(N)NCCC[C@@H]1NC(=O)[C@H](CC(N)=O)NC(=O)CSC[C@@H](C(=O)O)NC(=O)[C@H](CC(=O)O)NC(=O)CNC1=O` ({CH2CO}-NRGDC-OH; thioether N-5) gave a pIC50 of 8.57.

`N=C(N)NCCC[C@@H]1NC(=O)[C@H](Cc2ccccc2)NC(=O)CSC[C@@H](C(=O)O)NC(=O)[C@H](CC(=O)O)NC(=O)CNC1=O` gave a pIC50 of 8.15.

The compound `N=C(N)NCCC[C@@H]1NC(=O)CNC(=O)CSC[C@@H](C(N)=O)NC(=O)[C@H](CC(=O)O)NC(=O)CNC1=O` ({CH2CO}-GRGDC-NH2; thioether N-5) gave a pIC50 of 7.92. Compared with the last compound, the pIC50 is 0.23 log units lower.

Regarding `CCC1SC[C@@H](C(=O)O)NC(=O)[C@H](CC(=O)O)NC(=O)CNC(=O)[C@H](CCCN=C(N)N)NC(=O)CNC1=O` (stereo in doubt; 25B), the pIC50 was 8.22.

The compound `CCCC1SC[C@@H](C(=O)O)NC(=O)[C@H](CC(=O)O)NC(=O)CNC(=O)[C@H](CCCNC(=N)N)NC(=O)CNC1=O` (stereo in doubt; 23A) had a pIC50 of 7.68.

`C[C@@H]1NC(=O)CSC[C@@H](C(=O)O)NC(=O)[C@H](CC(=O)O)NC(=O)CNC(=O)[C@H](CCCNC(=N)N)NC1=O` ({CH2CO}-ARGDC-OH; thioether N-5) gave a pIC50 of 8.60. This pIC50 lies 0.92 log units higher than the previous one.

In the case of `CSCC[C@@H]1NC(=O)CSC[C@@H](C(=O)O)NC(=O)[C@H](CC(=O)O)NC(=O)CNC(=O)[C@H](CCCNC(=N)N)NC1=O`, the pIC50 is 8.40. This pIC50 is 0.20 log units lower than that of the compound before.

For the compound `C[C@H]1NC(=O)CSC[C@@H](C(=O)O)NC(=O)[C@H](CC(=O)O)NC(=O)CNC(=O)[C@H](CCCNC(=N)N)NC1=O` ({CH2CO}-[dA]RGDC-OH; thioether N-5), the pIC50 is 8.02. This pIC50 lies 0.38 log units lower than the previous one.

For the compound `N=C(N)NCCC[C@@H]1NC(=O)CNC(=O)C(c2cccc3ccccc23)SC[C@@H](C(=O)O)NC(=O)[C@H](CC(=O)O)NC(=O)CNC1=O` (stereo in doubt; 17A), the negative logarithm of the IC50 (pIC50) was 8.28.

For the compound `CCCC1SC[C@@H](C(=O)O)NC(=O)[C@H](CC(=O)O)NC(=O)CNC(=O)[C@H](CCCNC(=N)N)NC(=O)CNC1=O` (stereo in doubt; 23B), the pIC50 was 8.27.

In turn, `CC[C@H](C)[C@@H]1NC(=O)CSC[C@@H](C(=O)O)NC(=O)[C@H](CC(=O)O)NC(=O)CNC(=O)[C@H](CCCN=C(N)N)NC1=O` showed a pIC50 of 8.22.

As for `N=C(N)NCCC[C@@H]1NC(=O)[C@@H](Cc2c[nH]cn2)NC(=O)CSC[C@@H](C(=O)O)NC(=O)[C@H](CC(=O)O)NC(=O)CNC1=O`, the pIC50 is 8.17.

Compound `N=C(N)NCCC[C@@H]1NC(=O)CNC(=O)C(c2cccc(C(F)(F)F)c2)SC[C@@H](C(=O)O)NC(=O)[C@H](CC(=O)O)NC(=O)CNC1=O` (stereo in doubt; 24B) showed a pIC50 of 8.24. This pIC50 and that of the compound before are within 0.2 log units of each other.

In turn, `N=C(N)NCCC[C@@H]1NC(=O)CNC(=O)C(c2ccc(-c3ccccc3)cc2)SC[C@@H](C(=O)O)NC(=O)[C@H](CC(=O)O)NC(=O)CNC1=O` (stereo in doubt; 19A) had a pIC50 of 8.30. This pIC50 and that of the compound before are within 0.2 log units of each other.

`NC(N)=NCCC[C@H](N)C(=O)NCC(=O)N[C@@H](CC(=O)O)C(=O)N[C@@H](Cc1ccc(O)cc1)C(=O)O` (H-RGDY-OH): the pIC50 was 7.15.

For the compound `N=C(N)NCCC[C@@H]1NC(=O)[C@H](CCC(=O)O)NC(=O)C[S+]([O-])C[C@@H](C(=O)O)NC(=O)[C@H](CC(=O)O)NC(=O)CNC1=O` (stereo in doubt; 73B), the negative-log IC50 (pIC50) is 7.17.

The compound `N=C(N)NCCC[C@@H]1NC(=O)[C@H](CCC(N)=O)NC(=O)CSC[C@@H](C(=O)O)NC(=O)[C@H](CC(=O)O)NC(=O)CNC1=O` had a pIC50 of 7.37.

For `CSCC[C@H]1NC(=O)CSC[C@@H](C(=O)O)NC(=O)[C@H](CC(=O)O)NC(=O)CNC(=O)[C@H](CCCNC(=N)N)NC1=O`, the pIC50 is 7.55. The pIC50 values of the last two compounds are within 0.2 log units of each other.

`N=C(N)NCCC[C@@H]1NC(=O)[C@@H](CCCN)NC(=O)CSC[C@@H](C(=O)O)NC(=O)[C@H](CC(=O)O)NC(=O)CNC1=O`: the pIC50 is 7.51.

In turn, `CC(C)(C)C[C@@H]1NC(=O)CSC[C@@H](C(=O)O)NC(=O)[C@H](CC(=O)O)NC(=O)CNC(=O)[C@H](CCCNC(=N)N)NC1=O` had a pIC50 of 8.44.

`N=C(N)NCCC[C@@H]1NC(=O)[C@H](Cc2ccc(O)cc2)NC(=O)C[S+]([O-])C[C@@H](C(N)=O)NC(=O)[C@H](CC(=O)O)NC(=O)CNC1=O` (stereo not given in full) (YRGD[Cys(O)(CH2CO)]-NH2; lactam N-5) showed a pIC50 of 8.35.

With `N=C(N)NCCC[C@@H]1NC(=O)CNC(=O)C(c2ccc3ccccc3c2)SC[C@@H](C(=O)O)NC(=O)[C@H](CC(=O)O)NC(=O)CNC1=O` (stereo in doubt; 21B), the negative-log IC50 (pIC50) was 8.55.

In turn, `N=C(N)NCCC[C@@H]1NC(=O)CCNC(=O)CSC[C@@H](C(=O)O)NC(=O)[C@H](CC(=O)O)NC(=O)CNC1=O` gave a negative logarithm of the IC50 (pIC50) of 7.92.

Turning to `N=C(N)NCCC[C@@H]1NC(=O)CNC(=O)C(c2ccc(C(F)(F)F)cc2)SC[C@@H](C(=O)O)NC(=O)[C@H](CC(=O)O)NC(=O)CNC1=O` (stereo in doubt; 22B), the pIC50 is 8.40.

For `N=C(N)NCCC[C@@H]1NC(=O)[C@H](CCC(=O)O)NC(=O)C[S+]([O-])C[C@@H](C(=O)O)NC(=O)[C@H](CC(=O)O)NC(=O)CNC1=O` (stereo in doubt; 73A), the pIC50 is 8.33.

`C[C@@H](O)[C@@H]1Nc2cccc(c2)CCSC[C@@H](C(=O)O)NC(=O)[C@H](CC(=O)O)NC(=O)CNC(=O)[C@H](CCCN=C(N)N)NC1=O` (H-[X1]RGDC-OH; thioether 1-5): the pIC50 is 8.77.

As for `N=C(N)NCCC[C@@H]1NC(=O)CNC(=O)CCSC[C@@H](C(=O)O)NC(=O)[C@H](CC(=O)O)NC(=O)CNC1=O`, the pIC50 is 7.12.

`N=C(N)NCCC[C@@H]1NC(=O)[C@H](CC(=O)O)NC(=O)C[S+]([O-])C[C@@H](C(=O)O)NC(=O)[C@H](CC(=O)O)NC(=O)CNC1=O` (stereo not given in full) (DRGD[Cys(O)(CH2CO)]-OH; lactam N-5) showed a pIC50 of 8.22.

The compound `NCCCC[C@@H]1NC(=O)CSC[C@@H](C(=O)O)NC(=O)[C@H](CC(=O)O)NC(=O)CNC(=O)[C@H](CCCN=C(N)N)NC1=O` gave a pIC50 of 8.12.

As to `N=C(N)NCCC[C@@H]1NC(=O)[C@H](CC(=O)O)NC(=O)CSC[C@@H](C(=O)O)NC(=O)[C@H](CC(=O)O)NC(=O)CNC1=O`, the pIC50 was 7.60.

On to `N=C(N)NCCC[C@@H]1NC(=O)[C@@H](Cc2ccc(O)cc2)NC(=O)CSC[C@@H](C(=O)O)NC(=O)[C@H](CC(=O)O)NC(=O)CNC1=O` ({CH2CO}-[dY]RGDC-OH; thioether N-5), for which the pIC50 is 7.70.

The compound `N=C(N)NCCC[C@@H]1NC(=O)[C@@H](Cc2ccccc2)NC(=O)CSC[C@@H](C(=O)O)NC(=O)[C@H](CC(=O)O)NC(=O)CNC1=O` showed a pIC50 of 7.46.

`N=C(N)NCCC[C@@H]1NC(=O)[C@@H](CC(=O)O)NC(=O)CSC[C@@H](C(=O)O)NC(=O)[C@H](CC(=O)O)NC(=O)CNC1=O`: the pIC50 was 6.30.

Turning to `CC(C)C[C@@H]1NC(=O)CSC[C@@H](C(=O)O)NC(=O)[C@H](CC(=O)O)NC(=O)CNC(=O)[C@H](CCCNC(=N)N)NC1=O`, the pIC50 is 8.52. This pIC50 lies 2.22 log units higher than the previous one.

On to `N=C(N)NCCC[C@@H]1NC(=O)CNC(=O)[C@H](Cc2ccccc2)SC[C@@H](C(=O)O)NC(=O)[C@H](CC(=O)O)NC(=O)CNC1=O`, for which the pIC50 is 7.85. This pIC50 lies 0.67 log units lower than the previous one.

For the compound `N=C(N)NCCC[C@@H]1NC(=O)[C@@H](Cc2ccc(O)cc2)NC(=O)C[S+]([O-])C[C@@H](C(=O)O)NC(=O)[C@H](CC(=O)O)NC(=O)CNC1=O` (stereo in doubt; 69B), the pIC50 was 7.40.

`N=C(N)NCCC[C@@H]1NC(=O)[C@@H](Cc2ccc(O)cc2)NC(=O)C[S+]([O-])C[C@@H](C(=O)O)NC(=O)[C@H](CC(=O)O)NC(=O)CNC1=O` (stereo in doubt; 69A) showed a pIC50 of 8.14.

The compound `CC(C)[C@@H]1NC(=O)CSC[C@@H](C(=O)O)NC(=O)[C@H](CC(=O)O)NC(=O)CNC(=O)[C@H](CCCN=C(N)N)NC1=O` gave a pIC50 of 8.70.

`N=C(N)NCCC[C@@H]1NC(=O)[C@@H](CCCCN)NC(=O)CSC[C@@H](C(=O)O)NC(=O)[C@H](CC(=O)O)NC(=O)CNC1=O` gave a negative logarithm of the IC50 (pIC50) of 7.70.

The compound `N=C(N)NCCC[C@@H]1NC(=O)[C@@H]2CCCN2C(=O)CSC[C@@H](C(=O)O)NC(=O)[C@H](CC(=O)O)NC(=O)CNC1=O` ({CH2CO}-PRGDC-OH; thioether N-5) had a pIC50 of 9.00.

In turn, `CC(C)C[C@H](NC(=O)[C@H](CC(=O)O)NC(=O)CNC(=O)[C@H](CCCN=C(N)N)NC(=O)CN)C(=O)O` (H-GRGDL-OH) gave a pIC50 of 6.30.

Consider `C[C@H](O)[C@H]1NC(=O)CSC[C@@H](C(=O)O)NC(=O)[C@H](CC(=O)O)NC(=O)CNC(=O)[C@H](CCCN=C(N)N)NC1=O`, for which the pIC50 is 7.94.

Regarding `CC(C)(C)C[C@H]1NC(=O)CSC[C@@H](C(=O)O)NC(=O)[C@H](CC(=O)O)NC(=O)CNC(=O)[C@H](CCCN=C(N)N)NC1=O`, the pIC50 was 7.66.

`N=C(N)NCCC[C@@H]1NC(=O)[C@H](Cc2cnc[nH]2)NC(=O)CSC[C@@H](C(=O)O)NC(=O)[C@H](CC(=O)O)NC(=O)CNC1=O`: the pIC50 is 8.52.
